Compound activity deposited in PubChem by several laboratories.
Most compounds without a hit are left out; they make up all but 4.5% or so of the library.
RGS4 act = RGS4 potentiators or activators, primary screen, cell-based, HEK293 M3R inducible RGS4, calcium flux | B-score at 10 µM | carbachol calcium flux Fluo4; active compounds read low | actives 0.92% (n = 310,000);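 active = B-score of the integrated calcium signal more than 4 SD below the library mean, with starting fluorescence not abnormally high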;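 note: negative B-score means reduced calcium response which marks RGS4 activation or potentiation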
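Detection: kinetic calcium fluorescence imaging with Fluo4-AM dye, 2 µM / Material: HEK293 cells with stable M3R and inducible RGS4 / Schedule: recording 10 s baseline at 1 Hz, 100 s post-agonist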
RGS4 inh = RGS4 inhibitors, primary screen, cell-based, HEK293 M3R inducible RGS4, calcium flux | AID 463165, 2010 | actives 0.45% (n = 310,000) | Regulator of G-protein signaling 4 (Homo sapiens), P49798 | Fluo-4 calcium flux; active compounds read high; triggered by carbachol at its EC20 | B-score at 10 µM;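 active = B-score, a plate-corrected calcium signal, over three deviations above library mean, with baseline fluorescence within five deviations of library mean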;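 note: RGS4 expression induced by doxycycline in cells with stable M3 receptor; B-score is computed from the integrated fluorescence ratio over baseline after carbachol; higher B-score means a larger calcium signal and so more RGS4 inhibition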
Target sequence (P49798 whole entry, looked up): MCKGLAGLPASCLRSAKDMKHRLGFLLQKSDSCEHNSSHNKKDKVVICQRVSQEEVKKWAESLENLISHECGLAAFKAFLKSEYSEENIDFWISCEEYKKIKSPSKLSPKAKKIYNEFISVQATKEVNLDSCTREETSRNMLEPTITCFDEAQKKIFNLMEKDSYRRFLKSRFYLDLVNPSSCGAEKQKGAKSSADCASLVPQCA
MrgX1 allo act = positive allosteric modulators of MrgX1, primary screen, HEK293 cells, Fluo-4 calcium flux. FDSS; active compounds read high. actives 0.63% (n = 310,000). AID 588675, 2011. B-score at 10 µM. Mas-related G-protein coupled receptor member X1 (Homo sapiens), Q96LB2;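 active = plate-corrected calcium response at least 3 library SD above typical, normal starting fluorescence, not activating the receptor alone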;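 note: compound read alongside a low EC10 to EC30 dose of BAM8-22 agonist; peak minus trough fluorescence over baseline measured at the second addition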
MrgX1 antag = antagonists of human MrgX1 receptor, primary screen, HEK293 cells, Fluo-4 calcium flux. AID 588676, 2011. actives 1.3% (n = 310,000). BAM8-22 antagonism; active compounds read low. Mas-related G-protein coupled receptor member X1 (Homo sapiens), Q96LB2. B-score at 10 µM;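 active = calcium-response B-score plate-corrected more than 3 library SD below zero, starting fluorescence within 5 deviations, no agonist response on first addition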;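 note: peak minus trough fluorescence over baseline after final BAM8-22 challenge near maximal dose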
MrgX1 agonist = agonists of human MrgX1 receptor, primary screen, HEK293 cells, Fluo-4 calcium flux. Fluo-4 calcium fluorescence, agonist mode; active compounds read high. B-score at 10 µM. AID 588627, 2011. actives 0.44% (n = 310,000). Mas-related G-protein coupled receptor member X1 (Homo sapiens), Q96LB2;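 active = calcium response B-score plate-corrected fluorescence ratio at least 3 library SD, with starting fluorescence B-score inside 5 SD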
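Material: MrgX1-expressing HEK293 cells; input: 15,000 cells per well; doses: test compound given as first of three sequential additions; schedule: overnight plating before 1 h dye loading; technique: Fluo-4 NW calcium-flux fluorescence, kinetic read; evaluation: baseline-normalised fluorescence change ratio, B-scored; control set: plate-wise positive and negative controls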
PHOSPHO1 block = PubChem AID 1565 | actives 1.1% (n = 290,000) | inhibition, % at 13.3 µM | recombinant PHOSPHO1, absorbance phosphatase assay | Phosphoethanolamine/phosphocholine phosphatase (Homo sapiens), Q8TCT1; in the data active = inhibition above about 60%
Target sequence (Q8TCT1 whole entry, looked up): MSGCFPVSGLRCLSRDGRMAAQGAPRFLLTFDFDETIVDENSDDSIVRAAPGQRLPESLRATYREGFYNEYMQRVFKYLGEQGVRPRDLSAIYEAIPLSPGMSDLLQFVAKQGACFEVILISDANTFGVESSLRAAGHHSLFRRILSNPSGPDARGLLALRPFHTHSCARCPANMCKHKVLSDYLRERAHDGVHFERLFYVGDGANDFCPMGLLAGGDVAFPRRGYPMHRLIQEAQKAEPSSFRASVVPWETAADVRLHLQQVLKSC
An asterisk follows results filed as active; i = inactive; . = no result given.

SMILES | RGS4 act | RGS4 inh | MrgX1 allo act | MrgX1 antag | MrgX1 agonist | PHOSPHO1 block
Cc1ccc(S(=O)(=O)NCC(=O)N(CC(=O)NCc2ccco2)Cc2ccccc2)cc1 | i | i | i | i | 35.9* | 50.8
COc1ccc(-c2nc(-c3cccs3)c(-c3cccs3)[nH]2)cc1OC | -7.95* | i | i | i | i | 15.0
COc1cc(/C=N/NC(=O)C(=O)N2CCCC2)ccc1O | i | i | i | -6.67* | i | 22.1
COc1cc(O)oc1C=Nc1ccc(C(F)(F)F)cc1 | i | i | i | i | i | 13.5
CCOC(=O)c1c(NC(=O)COC(=O)C2CC2C)sc(C)c1C (stereo not drawn) | i | i | i | i | i | -10.2
CN1CCN(/N=C/c2ccc(N(C)c3ccccc3)cc2)CC1 | i | i | i | i | i | 22.6
Cc1ccc2c(c1)C1CN(C)CCC1N2C(=O)COc1ccc(N(C)C(=O)C(C)(C)C)cc1 (stereo not drawn) | i | i | i | i | i | 23.3
CC(CNC(=O)c1cccs1)c1ccc([N+](=O)[O-])cc1 (stereo not drawn) | i | i | i | -4.63* | i | 41.2
CC[N+](C)(CC)CCC(c1ccccc1)C1CCCCC1 (stereo not drawn) | -8.65* | i | i | i | i | 9.7
O=C(CCl)c1ccc2c(c1)CCN2C(=O)C1CC1 | i | 7.12* | i | i | 33* | 27.9
COc1ccc(Cl)cc1NC(=O)CN1CCN(Cc2ccccc2)CC1 | i | i | i | i | i | 33.9
COc1cc(OC)c(OC)cc1CNCc1ccco1 | i | i | i | i | i | 26.5
CCOC(=O)[C@H]1[C@H]2COc3ccc(Cl)cc3[C@@H]2N2C(=O)c3cc(F)ccc3NC(=O)[C@@]12C | . | . | i | i | i | .
O=C(CSc1nnc(NC(=O)c2ccccc2F)s1)NCc1ccco1 | i | i | i | i | i | 42.8
Cc1ccc(C(=O)N(c2ccccc2)C2CC(C)N(C(=O)c3ccco3)c3ccccc32)cc1 (stereo not drawn) | i | i | 16.8* | i | i | -11.5
CCOc1c(OC(C)=O)ccc(/C=C2\N=C(SCC)SC2=O)c1[N+](=O)[O-] | -7.1* | i | i | i | i | 42.0
CCC1CCCCN1CCCNC(=O)c1cn(CC)c2ccc(S(=O)(=O)N3CCc4ccccc4C3)cc2c1=O (stereo not drawn) | -9.02* | i | i | i | i | -5.1
O=C(NCCCN1CCCCCC1)c1ccc2c(Cl)c3c(nc2c1)CCCC3 | i | i | i | i | i | 11.2
COc1ccc(CCNC(=O)C(=O)NCC2CCCN2S(=O)(=O)c2ccccc2)cc1OC (stereo not drawn) | -9.41* | i | i | i | i | .
Cc1cccc(N=C2Sc3nc4c(C)c(C)ccc4cc3CN2CCN2CCOCC2)c1 | i | i | i | i | i | 81.3*
COc1ccc(NC(=O)CN(C)S(=O)(=O)c2ccc3c(c2)CC(C)N3C(C)=O)cc1OC (stereo not drawn) | i | i | i | i | i | 27.6
CCOC(=O)c1sc2nc(C)n(N)c(=O)c2c1C | i | i | i | i | i | 62.9*
COc1ccc(/C=C/C(=O)NC(=S)N2CCSCC2)cc1 | i | i | i | i | i | -47.7
COc1ccc(CN2CCCC(C(=O)c3cccc(OC(C)C)c3)C2)cc1Cn1cccn1 (stereo not drawn) | i | i | i | i | i | 40.8
CCOc1ccc(C(=O)n2cc(C(=O)OC)c3ccccc32)cc1OCC | i | i | i | i | i | 52.1
